This passage reports inhibition results from ChEMBL document CHEMBL3108700, “Designing anti-inflammatory drugs from parasitic worms: a synthetic small molecule analogue of the Acanthocheilonema viteae product ES-62 prevents development of collagen-induced arthritis” (J Med Chem, 2013).

In assay [1] the target is T1, TLR2/TLR6 (Mus musculus) (UniProt Q9QUN7+Q9EPW9). The assay is described as follows: Inhibition of TLR2/6 in BALB/c mouse BMDM assessed as downregulation of BLP-stimulated IL-12p40 level at 5 ug/ml preincubated for 18 hrs followed by BLP challenge measured after 24 hrs by ELISA relative to control. In kind it is protein-complex assay. A digest of the protocol:
(§1)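 BALB/c male bone marrow macrophages were differentiated 7 days with L929 supernatant (≥99% CD11b+/F4/80+). Cells were plated at 2 × 10^5/well in triplicate, rested overnight, and given compounds at 5 μg/mL for 18 h. They were then stimulated with 100 ng/mL S. minnesota LPS, 10 ng/mL Pam3CSK4 (BLP) or 0.01 μM CpG for 24 h. Supernatant IL-12p40 and IL-6 were measured by ELISA (sensitivity 16 pg/mL).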

Assay [2] has as its target T2, Toll-like receptor 4 (Mus musculus) (UniProt Q9QUK6).
T2 sequence (whole entry): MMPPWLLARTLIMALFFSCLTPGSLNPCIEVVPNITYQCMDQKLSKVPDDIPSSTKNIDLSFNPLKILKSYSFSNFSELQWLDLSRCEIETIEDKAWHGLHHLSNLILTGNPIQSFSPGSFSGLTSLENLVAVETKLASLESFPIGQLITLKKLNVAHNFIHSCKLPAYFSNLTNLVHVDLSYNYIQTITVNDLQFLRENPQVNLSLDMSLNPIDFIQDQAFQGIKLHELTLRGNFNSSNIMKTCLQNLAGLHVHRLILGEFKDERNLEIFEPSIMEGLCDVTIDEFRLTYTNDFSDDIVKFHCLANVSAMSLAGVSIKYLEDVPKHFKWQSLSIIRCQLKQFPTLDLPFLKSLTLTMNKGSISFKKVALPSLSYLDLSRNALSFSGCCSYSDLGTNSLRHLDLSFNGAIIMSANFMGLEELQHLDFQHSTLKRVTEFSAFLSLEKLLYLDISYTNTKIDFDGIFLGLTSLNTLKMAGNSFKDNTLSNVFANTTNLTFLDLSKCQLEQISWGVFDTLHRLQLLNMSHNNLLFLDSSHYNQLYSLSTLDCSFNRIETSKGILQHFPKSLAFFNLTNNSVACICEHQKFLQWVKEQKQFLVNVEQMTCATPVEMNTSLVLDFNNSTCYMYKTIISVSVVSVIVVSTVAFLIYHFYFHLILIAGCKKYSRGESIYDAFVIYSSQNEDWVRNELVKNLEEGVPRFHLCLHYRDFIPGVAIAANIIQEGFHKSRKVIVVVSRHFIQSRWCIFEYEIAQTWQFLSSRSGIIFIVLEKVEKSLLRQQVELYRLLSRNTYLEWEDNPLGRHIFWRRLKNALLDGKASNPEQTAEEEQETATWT
The assay is described as follows: Inhibition of TLR4 in BALB/c mouse BMDM assessed as downregulation of LPS-stimulated IL-12p40 level at 5 ug/ml preincubated for 18 hrs followed by LPS challenge measured after 24 hrs by ELISA relative to control. A digest of the protocol: as §1

Assay [3] concerns the target T2, Toll-like receptor 4 (Mus musculus). The assay is described as follows: Inhibition of TLR4 in BALB/c mouse BMDM assessed as downregulation of LPS-stimulated IL-6 level at 5 ug/ml preincubated for 18 hrs followed by LPS challenge measured after 24 hrs by ELISA relative to control. A digest of the protocol:
as §1

The target of assay [4] is T3, Toll-like receptor 9 (Mus musculus) (UniProt Q9EQU3).
T3 sequence (whole entry): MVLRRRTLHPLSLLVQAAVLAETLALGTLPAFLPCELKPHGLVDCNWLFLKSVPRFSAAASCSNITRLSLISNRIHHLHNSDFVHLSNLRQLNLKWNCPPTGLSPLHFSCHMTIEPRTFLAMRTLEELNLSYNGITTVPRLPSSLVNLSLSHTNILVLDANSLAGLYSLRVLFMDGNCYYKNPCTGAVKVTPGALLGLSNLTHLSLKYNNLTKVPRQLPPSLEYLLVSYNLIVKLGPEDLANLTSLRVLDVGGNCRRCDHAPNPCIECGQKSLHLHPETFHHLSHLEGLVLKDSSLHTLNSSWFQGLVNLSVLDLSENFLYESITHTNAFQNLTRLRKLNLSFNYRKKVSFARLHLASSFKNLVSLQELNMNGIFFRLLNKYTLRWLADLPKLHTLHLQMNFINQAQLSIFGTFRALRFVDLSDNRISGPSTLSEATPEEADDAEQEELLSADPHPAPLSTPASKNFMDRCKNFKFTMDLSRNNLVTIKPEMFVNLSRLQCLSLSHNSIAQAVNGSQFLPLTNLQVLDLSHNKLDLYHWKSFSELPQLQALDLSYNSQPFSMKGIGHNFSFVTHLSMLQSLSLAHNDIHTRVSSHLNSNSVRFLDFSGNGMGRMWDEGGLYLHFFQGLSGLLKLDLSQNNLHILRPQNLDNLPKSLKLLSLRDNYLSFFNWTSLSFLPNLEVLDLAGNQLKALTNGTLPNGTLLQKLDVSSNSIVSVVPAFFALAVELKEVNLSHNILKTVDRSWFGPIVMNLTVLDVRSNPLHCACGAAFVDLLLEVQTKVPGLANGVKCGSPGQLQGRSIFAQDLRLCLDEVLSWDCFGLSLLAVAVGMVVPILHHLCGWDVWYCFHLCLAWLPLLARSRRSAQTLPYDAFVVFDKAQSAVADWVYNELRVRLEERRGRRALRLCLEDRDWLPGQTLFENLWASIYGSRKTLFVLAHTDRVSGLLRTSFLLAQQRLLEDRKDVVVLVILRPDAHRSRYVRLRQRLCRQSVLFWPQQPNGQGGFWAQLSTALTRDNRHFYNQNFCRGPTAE
The assay is described as follows: Inhibition of TLR9 in BALB/c mouse BMDM assessed as downregulation of CpG-stimulated IL-6 level at 5 ug/ml preincubated for 18 hrs followed by CpG challenge measured after 24 hrs by ELISA relative to control. A digest of the protocol:
as §1

Assay [5] has as its target T3, Toll-like receptor 9 (Mus musculus). Put plainly: Inhibition of TLR9 in BALB/c mouse BMDM assessed as downregulation of CpG-stimulated IL-12p40 level at 5 ug/ml preincubated for 18 hrs followed by CpG challenge measured after 24 hrs by ELISA relative to control. A digest of the protocol:
as §1

For assay [6], the target named is T1, TLR2/TLR6 (Mus musculus). Put plainly: Inhibition of TLR2/6 in BALB/c mouse BMDM assessed as downregulation of BLP-stimulated IL-6 level at 5 ug/ml preincubated for 18 hrs followed by BLP challenge measured after 24 hrs by ELISA relative to control. The assay is classed as protein-complex assay. A digest of the protocol: as §1

The source made the active and inactive calls. The rule behind the calls is not given here.

For the compound `CC(C)(C)NCCS(=O)(=O)c1ccccc1`, the inhibition entry on TLR2/TLR6 (Mus musculus) [1] was “Active”. Moreover, the inhibition result (in assay [2]; in assay [3]; in assay [4]; in assay [5]; on TLR2/TLR6 (Mus musculus) [6]) was “inactive” throughout.

Consider `O=S(=O)(CCN1CCOCC1)Nc1ccccc1`, for which the inhibition entry (at TLR2/TLR6 (Mus musculus) [1]; in assay [2]; in assay [3]; in assay [4]; in assay [5]; at TLR2/TLR6 (Mus musculus) [6]) was “inactive” in each case.

For the compound `Cc1ccc(CNS(=O)(=O)CCN2CCOCC2)cc1`, the inhibition result (at TLR2/TLR6 (Mus musculus) [1]; in assay [2]; in assay [3]; in assay [4]; in assay [5]; on TLR2/TLR6 (Mus musculus) [6]) was “inactive” throughout.

In the case of `O=C(Cc1ccccc1)NCCN1CCOCC1`, the inhibition result (at TLR2/TLR6 (Mus musculus) [1]; in assay [3]; at TLR2/TLR6 (Mus musculus) [6]) was “inactive” in each case. The inhibition result in assay [2], in assay [4] and in assay [5] was “Active” throughout.

As for `CN(C)CCNS(=O)(=O)Cc1ccc(Br)cc1`, the inhibition result (on TLR2/TLR6 (Mus musculus) [1]; in assay [2]; in assay [3]; in assay [4]; in assay [5]; at TLR2/TLR6 (Mus musculus) [6]) was “inactive” throughout.

For the compound `O=S(=O)(CCN1CCOCC1)NCc1ccc(F)cc1`, the inhibition entry (on TLR2/TLR6 (Mus musculus) [1]; in assay [2]) was “inactive” each time. The inhibition result (in assay [3]; in assay [4]; in assay [5]; on TLR2/TLR6 (Mus musculus) [6]) was “Active” each time.

In the case of `Cc1ccc(CS(=O)(=O)CC[N+](C)(C)C)cc1`, the inhibition result (at TLR2/TLR6 (Mus musculus) [1]; in assay [2]; in assay [4]; in assay [5]) was “Active” in each case. Besides, the inhibition result (in assay [3]; at TLR2/TLR6 (Mus musculus) [6]) was “inactive” in each case.

As to `CN(C)CCOP(=O)(O)Cc1ccc(Br)cc1`, the inhibition result (at TLR2/TLR6 (Mus musculus) [1]; in assay [2]; in assay [3]; in assay [4]; in assay [5]; on TLR2/TLR6 (Mus musculus) [6]) was “inactive” in each case.

For `Cc1ccc(CNS(=O)(=O)CCN(C)CCN(C)C)cc1`, the inhibition entry (at TLR2/TLR6 (Mus musculus) [1]; in assay [5]) was “inactive” each time. The inhibition entry (in assay [2]; in assay [3]; in assay [4]; at TLR2/TLR6 (Mus musculus) [6]) was “Active” in each case.

Turning to `Cc1ccc(CS(=O)(=O)CCCN(C)C)cc1`, the inhibition entry (on TLR2/TLR6 (Mus musculus) [1]; in assay [2]; in assay [3]; in assay [4]; in assay [5]; on TLR2/TLR6 (Mus musculus) [6]) was “inactive” throughout.

For `Cc1ccc(CP(=O)(O)OCCCN(C)C)cc1`, the inhibition entry (on TLR2/TLR6 (Mus musculus) [1]; in assay [2]; in assay [3]; in assay [4]; in assay [5]; on TLR2/TLR6 (Mus musculus) [6]) was “inactive” throughout.

Consider `Cc1ccc(CS(=O)(=O)CCC[N+]2(C)CCCC2)cc1`, for which the inhibition entry (at TLR2/TLR6 (Mus musculus) [1]; in assay [2]; in assay [3]; in assay [4]; in assay [5]; on TLR2/TLR6 (Mus musculus) [6]) was “inactive” in each case.

Turning to `O=S(=O)(Cc1ccc2ccccc2c1)NCCN1CCOCC1`, the inhibition result (on TLR2/TLR6 (Mus musculus) [1]; in assay [3]; in assay [4]; in assay [5]) was “Active” each time. Besides, the inhibition result (in assay [2]; at TLR2/TLR6 (Mus musculus) [6]) was “inactive” each time.

In the case of `O=S(=O)(CCN1CCOCC1)Cc1ccc(F)cc1`, the inhibition result (on TLR2/TLR6 (Mus musculus) [1]; in assay [2]; in assay [4]; in assay [5]; at TLR2/TLR6 (Mus musculus) [6]) was “inactive” each time. In assay [3], the inhibition entry was “Active”.

In the case of `O=S(=O)(CCN1CCCC1)Nc1ccc(F)cc1`, the inhibition result (on TLR2/TLR6 (Mus musculus) [1]; in assay [3]; in assay [4]; in assay [5]; at TLR2/TLR6 (Mus musculus) [6]) was “inactive” each time. Moreover, the inhibition result in assay [2] is “Active”.

Consider `CN(C)CCS(=O)(=O)NCc1ccc(Br)cc1`, for which the inhibition result (at TLR2/TLR6 (Mus musculus) [1]; in assay [2]; in assay [3]; in assay [4]; in assay [5]; on TLR2/TLR6 (Mus musculus) [6]) was “inactive” in each case.

On to `O=S(=O)(CCN1CCCC1)c1ccccc1`, for which, at TLR2/TLR6 (Mus musculus) [1], the inhibition result was “Active”. In addition, the inhibition entry (in assay [2]; in assay [3]; in assay [4]; in assay [5]; at TLR2/TLR6 (Mus musculus) [6]) was “inactive” throughout.

For the compound `CN(C)CCN(C)CCS(=O)(=O)Nc1ccccc1`, the inhibition result (at TLR2/TLR6 (Mus musculus) [1]; in assay [3]; in assay [4]; in assay [5]; at TLR2/TLR6 (Mus musculus) [6]) was “inactive” in each case. In assay [2], the inhibition entry is “Active”.
